{"source": "ChEMBL document CHEMBL1154143", "about": "“Cytotoxic and anti-inflammatory cembranoids from the soft coral Lobophytum crassum” (J Nat Prod, 2008)", "key": {"[1]": {"tested_on": "HepG2", "assay": "Cytotoxicity against human HepG2 cells by MTT assay", "assay_type": "functional, cell-based", "in_short": "(§1)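 Human cancer cell lines obtained from ATCC. Cytotoxicity read by MTT colorimetric method.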"}, "[2]": {"tested_on": "MCF7", "assay": "Cytotoxicity against human MCF7 cells by MTT assay", "assay_type": "functional, cell-based", "in_short": "as §1"}, "[3]": {"tested_on": "Ca9-22", "assay": "Cytotoxicity against human Ca9-22 cells by MTT assay", "assay_type": "functional, cell-based", "in_short": "as §1"}, "[4]": {"tested_on": "MDA-MB-231", "assay": "Cytotoxicity against human MDA-MB-231 cells by MTT assay", "assay_type": "functional, cell-based", "in_short": "as §1"}, "[5]": {"tested_on": "A549", "assay": "Cytotoxicity against human A549 cells by MTT assay", "assay_type": "functional, cell-based", "in_short": "as §1"}, "[6]": {"assay": "Cytotoxicity against human Hep3B cells by MTT assay", "assay_type": "functional, cell-based, Hep 3B2", "in_short": "as §1"}, "[7]": {"tested_on": "RAW264.7", "assay": "Antiinflammatory activity in mouse RAW264.7 cells assessed as reduction in LPS-induced COX2 protein level at 10 uM treated 5 mins before LPS challenge by Western blot analysis relative to control", "assay_type": "functional", "parameters": "scale not given: the % may be the effect or the level left", "in_short": "(§2)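 Murine RAW 264.7 macrophages kept in DMEM with 10% heat-inactivated FBS at 37 °C, 5% CO2. Compound added 5 min before LPS (0.01 µg/mL), then 16 h incubation. Lysates of equal protein run on SDS-PAGE and blotted. iNOS and COX-2 probed, β-actin used as loading control, ECL detection. Band IOD expressed relative to the LPS-only control. One-way ANOVA with Student-Newman-Keuls test.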"}, "[8]": {"tested_on": "RAW264.7", "assay": "Antiinflammatory activity in mouse RAW264.7 cells assessed as reduction in LPS-induced iNOS protein level at 10 uM treated 5 mins before LPS challenge by Western blot analysis relative to control", "assay_type": "functional", "parameters": "scale not given: the % may be the effect or the level left", "in_short": "as §2"}}, "data": [{"smiles": "C/C1=C\\[C@@H]2OC(=O)[C@@H](CN(C)C)[C@@H]2CCC(C)/C=C/C/C(C(=O)O)=C/CC1", "note": "(stereo not given in full)", "values": [{"measurement": "IC50", "setting": "[1]", "result": "> 5", "unit": "µg/mL"}, {"measurement": "IC50", "setting": "[2]", "result": "> 5", "unit": "µg/mL"}, {"measurement": "IC50", "setting": "[3]", "result": "> 5", "unit": "µg/mL"}, {"measurement": "IC50", "setting": "[4]", "result": "> 5", "unit": "µg/mL"}, {"measurement": "IC50", "setting": "[5]", "result": "> 5", "unit": "µg/mL"}, {"measurement": "IC50", "setting": "[6]", "result": "> 5", "unit": "µg/mL"}]}, {"smiles": "C=C(CO)[C@@H]1CC/C(C)=C/CC/C(C)=C/CC/C(C)=C/[C@@H]1O", "values": [{"measurement": "IC50", "setting": "[1]", "result": "> 5", "unit": "µg/mL"}, {"measurement": "IC50", "setting": "[2]", "result": "> 5", "unit": "µg/mL"}, {"measurement": "IC50", "setting": "[3]", "result": "> 5", "unit": "µg/mL"}, {"measurement": "IC50", "setting": "[4]", "result": "> 5", "unit": "µg/mL"}, {"measurement": "IC50", "setting": "[5]", "result": "> 5", "unit": "µg/mL"}, {"measurement": "IC50", "setting": "[6]", "result": "> 5", "unit": "µg/mL"}]}, {"smiles": "O=C(/C=C/c1ccc(O)c(O)c1)OCCc1ccccc1", "note": "[CAFFEIC ACID PHENETHYL ESTER]", "values": [{"measurement": "Activity", "setting": "[7]", "result": 67.2, "unit": "%"}, {"measurement": "Activity", "setting": "[8]", "result": 2.5, "unit": "%"}]}, {"smiles": "C=C1C(=O)O[C@H]2C/C(C)=C/[C@@H](O)C/C(C)=C/CC/C(C)=C/C[C@H]12", "note": "[CRASSUMOLIDE A]", "values": [{"measurement": "Activity", "setting": "[7]", "result": 50.2, "unit": "%"}, {"measurement": "IC50", "setting": "[1]", "result": "> 5", "unit": "µg/mL"}, {"measurement": "IC50", "setting": "[2]", "result": "> 5", "unit": "µg/mL"}, {"measurement": "IC50", "setting": "[3]", "result": 3.2, "unit": "µg/mL"}, {"measurement": "IC50", "setting": "[4]", "result": "> 5", "unit": "µg/mL"}, {"measurement": "IC50", "setting": "[5]", "result": "> 5", "unit": "µg/mL"}, {"measurement": "IC50", "setting": "[6]", "result": "> 5", "unit": "µg/mL"}, {"measurement": "Activity", "setting": "[8]", "result": 26.8, "unit": "%"}]}, {"smiles": "C=C1C(=O)O[C@H]2/C=C(\\C)CC/C=C(\\CO)CC/C=C(\\C)CC[C@@H]12", "note": "[CRASSUMOLIDE B]", "values": [{"measurement": "IC50", "setting": "[1]", "result": "> 5", "unit": "µg/mL"}, {"measurement": "IC50", "setting": "[2]", "result": "> 5", "unit": "µg/mL"}, {"measurement": "IC50", "setting": "[3]", "result": "> 5", "unit": "µg/mL"}, {"measurement": "IC50", "setting": "[4]", "result": "> 5", "unit": "µg/mL"}, {"measurement": "IC50", "setting": "[5]", "result": "> 5", "unit": "µg/mL"}, {"measurement": "IC50", "setting": "[6]", "result": "> 5", "unit": "µg/mL"}]}, {"smiles": "C=C1C(=O)O[C@H]2/C=C(\\C)CC/C=C(\\C(=O)OC)CC/C=C(\\C)CC[C@@H]12", "note": "[CRASSUMOLIDE C]", "values": [{"measurement": "Activity", "setting": "[7]", "result": 34.5, "unit": "%"}, {"measurement": "IC50", "setting": "[1]", "result": "> 5", "unit": "µg/mL"}, {"measurement": "IC50", "setting": "[2]", "result": "> 5", "unit": "µg/mL"}, {"measurement": "IC50", "setting": "[3]", "result": 1.7, "unit": "µg/mL"}, {"measurement": "IC50", "setting": "[4]", "result": "> 5", "unit": "µg/mL"}, {"measurement": "IC50", "setting": "[5]", "result": "> 5", "unit": "µg/mL"}, {"measurement": "IC50", "setting": "[6]", "result": "> 5", "unit": "µg/mL"}, {"measurement": "Activity", "setting": "[8]", "result": 2.3, "unit": "%"}]}, {"smiles": "C=C1C(=O)O[C@H]2/C=C(\\C)CC/C=C(\\C)C/C=C/[C@](C)(O)CC[C@@H]12", "note": "[CRASSUMOLIDE D]", "values": [{"measurement": "IC50", "setting": "[1]", "result": "> 5", "unit": "µg/mL"}, {"measurement": "IC50", "setting": "[2]", "result": "> 5", "unit": "µg/mL"}, {"measurement": "IC50", "setting": "[3]", "result": "> 5", "unit": "µg/mL"}, {"measurement": "IC50", "setting": "[4]", "result": "> 5", "unit": "µg/mL"}, {"measurement": "IC50", "setting": "[5]", "result": "> 5", "unit": "µg/mL"}, {"measurement": "IC50", "setting": "[6]", "result": "> 5", "unit": "µg/mL"}]}, {"smiles": "C=C(CO)[C@@H]1CC[C@@](C)(OO)/C=C/C/C(C)=C/CC/C(C)=C/[C@@H]1O", "note": "[CRASSUMOLIDE E]", "values": [{"measurement": "IC50", "setting": "[1]", "result": "> 5", "unit": "µg/mL"}, {"measurement": "IC50", "setting": "[2]", "result": "> 5", "unit": "µg/mL"}, {"measurement": "IC50", "setting": "[3]", "result": "> 5", "unit": "µg/mL"}, {"measurement": "IC50", "setting": "[4]", "result": "> 5", "unit": "µg/mL"}, {"measurement": "IC50", "setting": "[5]", "result": "> 5", "unit": "µg/mL"}, {"measurement": "IC50", "setting": "[6]", "result": "> 5", "unit": "µg/mL"}]}, {"smiles": "C=C1C(=O)O[C@H]2/C=C(\\C)C/C=C/[C@@](C)(O)CC/C=C(\\C)CC[C@@H]12", "note": "[CRASSUMOLIDE F]", "values": [{"measurement": "IC50", "setting": "[1]", "result": "> 5", "unit": "µg/mL"}, {"measurement": "IC50", "setting": "[2]", "result": "> 5", "unit": "µg/mL"}, {"measurement": "IC50", "setting": "[3]", "result": "> 5", "unit": "µg/mL"}, {"measurement": "IC50", "setting": "[4]", "result": "> 5", "unit": "µg/mL"}, {"measurement": "IC50", "setting": "[5]", "result": "> 5", "unit": "µg/mL"}, {"measurement": "IC50", "setting": "[6]", "result": "> 5", "unit": "µg/mL"}]}, {"smiles": "C=C1C(=O)O[C@H]2/C=C(\\C)CC[C@H](OC(C)=O)[C@@]3(C)CC[C@H](OO3)/C(C)=C\\C[C@@H]12", "note": "[DENTICULATOLIDE]", "values": [{"measurement": "Activity", "setting": "[7]", "result": 34.3, "unit": "%"}, {"measurement": "IC50", "setting": "[1]", "result": 2.4, "unit": "µg/mL"}, {"measurement": "IC50", "setting": "[2]", "result": 2, "unit": "µg/mL"}, {"measurement": "IC50", "setting": "[3]", "result": 1.2, "unit": "µg/mL"}, {"measurement": "IC50", "setting": "[4]", "result": 2, "unit": "µg/mL"}, {"measurement": "IC50", "setting": "[5]", "result": 2.3, "unit": "µg/mL"}, {"measurement": "IC50", "setting": "[6]", "result": 2.5, "unit": "µg/mL"}, {"measurement": "Activity", "setting": "[8]", "result": 10.2, "unit": "%"}]}, {"smiles": "COc1cccc2c1C(=O)c1c(O)c3c(c(O)c1C2=O)C[C@@](O)(C(=O)CO)C[C@@H]3O[C@H]1C[C@H](N)[C@H](O)[C@H](C)O1", "note": "[DOXORUBICIN]", "values": [{"measurement": "IC50", "setting": "[1]", "result": 0.2, "unit": "µg/mL"}, {"measurement": "IC50", "setting": "[2]", "result": 0.2, "unit": "µg/mL"}, {"measurement": "IC50", "setting": "[3]", "result": 0.1, "unit": "µg/mL"}, {"measurement": "IC50", "setting": "[4]", "result": 0.2, "unit": "µg/mL"}, {"measurement": "IC50", "setting": "[6]", "result": 0.2, "unit": "µg/mL"}]}, {"smiles": "C=C1C(=O)O[C@H]2/C=C(\\C)CC/C=C(/C(=O)O)CC/C=C(\\C)CC[C@@H]12", "note": "[LOBOHEDLEOLIDE]", "values": [{"measurement": "Activity", "setting": "[7]", "result": 39.2, "unit": "%"}, {"measurement": "IC50", "setting": "[1]", "result": "> 5", "unit": "µg/mL"}, {"measurement": "IC50", "setting": "[2]", "result": "> 5", "unit": "µg/mL"}, {"measurement": "IC50", "setting": "[3]", "result": 2.8, "unit": "µg/mL"}, {"measurement": "IC50", "setting": "[4]", "result": "> 5", "unit": "µg/mL"}, {"measurement": "IC50", "setting": "[5]", "result": 4.6, "unit": "µg/mL"}, {"measurement": "IC50", "setting": "[6]", "result": 4.7, "unit": "µg/mL"}, {"measurement": "Activity", "setting": "[8]", "result": 21.5, "unit": "%"}]}]}
